Experimental data taken from ChEMBL document CHEMBL1132565 (J Med Chem, 1999).
Active and inactive are the calls of the source.

How the values were obtained:
[1] = Half-life time of enzymatic breakdown in mouse brain.; format: ADME
In short: (§1)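 Methanol added to stop each sample, followed by centrifugation. Residual activity in the supernatant was bioassayed on GPI or MVD and expressed as % of time-0 recovery. Three experiments.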

[2] = Half-life time of enzymatic breakdown in mouse liver.; format: ADME; in short: as §1
Cavia porcellus = species on record: Cavia porcellus; assay: In vitro concentration required to inhibit electrically evoked twitch in isolated guinea pig ileum.; format: functional
In short: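 Myenteric plexus-longitudinal muscle strips from male guinea pig small intestine, field-stimulated with supramaximal bipolar rectangular pulses. Inhibition of the electrically evoked twitch measured. IC50 taken from concentration-response curves, at least six tissues.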

Mus musculus [3] = assay: Antinociceptive activity after subcutaneous administration in mice.; format: functional
In short: (§2)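 Male CD-1 mice (25-30 g), peptide dissolved in sterile Ringer's solution and injected subcutaneously at 0.05 mL/10 g, 5-8 animals per dose. Hot plate at 55 °C, latency to back-paw licking or escape jump recorded. Cut-off 15 s. Mice not responding within 5 s before drug were excluded. Testing every 15 min for the first hour, then every 30 min. %MPE calculated. AD50 with 95% CL by Litchfield-Wilcox.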

Mus musculus [4] = species on record: Mus musculus; assay: In vitro concentration required to inhibit electrically evoked twitch in isolated mouse vas deferens.; format: functional
In short: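 Mouse vas deferens field-stimulated with supramaximal bipolar rectangular pulses. Inhibition of the electrically evoked twitch measured. IC50 taken from concentration-response curves, at least six tissues.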

[5] = target: Delta-type opioid receptor (Mus musculus, UniProt P32300); assay: Displacement of [3H]NLT from Opioid receptor delta 1 of adult male mouse brain.
Sequence of Delta-type opioid receptor (P32300 whole entry): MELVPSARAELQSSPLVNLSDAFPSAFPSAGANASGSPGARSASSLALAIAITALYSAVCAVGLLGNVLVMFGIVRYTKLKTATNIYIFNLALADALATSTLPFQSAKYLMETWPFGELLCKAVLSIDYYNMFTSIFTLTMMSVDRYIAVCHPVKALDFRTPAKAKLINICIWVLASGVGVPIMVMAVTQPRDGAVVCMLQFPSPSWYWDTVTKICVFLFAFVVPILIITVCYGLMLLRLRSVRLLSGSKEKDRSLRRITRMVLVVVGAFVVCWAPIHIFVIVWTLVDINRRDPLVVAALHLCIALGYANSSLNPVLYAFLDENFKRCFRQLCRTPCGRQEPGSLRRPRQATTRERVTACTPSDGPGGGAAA

Mu-type opioid receptor = Mu-type opioid receptor (Mus musculus, UniProt P42866); assay: Displacement of [3H]-DAGO from Opioid receptor mu 1 of adult male mouse brain.; format: tissue-based
Sequence of Mu-type opioid receptor (P42866 whole entry): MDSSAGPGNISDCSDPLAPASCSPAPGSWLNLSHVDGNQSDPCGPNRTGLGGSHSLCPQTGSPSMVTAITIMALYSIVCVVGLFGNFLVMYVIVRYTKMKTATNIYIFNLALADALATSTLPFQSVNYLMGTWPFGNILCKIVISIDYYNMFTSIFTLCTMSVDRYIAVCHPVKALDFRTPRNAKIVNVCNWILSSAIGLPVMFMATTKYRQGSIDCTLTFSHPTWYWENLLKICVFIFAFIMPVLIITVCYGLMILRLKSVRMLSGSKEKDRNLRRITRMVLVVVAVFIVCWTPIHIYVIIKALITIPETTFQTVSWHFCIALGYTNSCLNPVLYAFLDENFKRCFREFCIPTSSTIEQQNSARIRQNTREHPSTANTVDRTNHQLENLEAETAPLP
In short: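 Crude membranes from adult male Albino Swiss mouse brain, pre-incubated 30 min at 25 °C to remove endogenous opioids. Competition against [3H]DAGO 0.5 nM on 1 mg membrane protein in 50 mM Tris-HCl pH 7.4, 35 °C for 90 min. Nonspecific binding defined with 10 µM naloxone, 12 inhibitor concentrations. GF/B filtration and scintillation counting. Ki from competition curves, run in triplicate.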

Mus musculus [6] = assay: Antinociceptive activity after subcutaneous administration in mice; the highest dose tested, 100 uM/Kg, was unable to produce a significant analgesia.; format: functional, organism-based; in short: as §2
Mus musculus [7] = assay: Antinociceptive activity after subcutaneous administration in mice was determined in analgesia hotplate test; format: functional; in short: as §2
Mus musculus [8] = assay: Antinociceptive activity after subcutaneous administration in mice. p<0.05 vs dermorphin; format: functional; in short: as §2

Row | SMILES | half-life [1] | half-life [2] | IC50 (Cavia porcellus) | AD50 (Mus musculus [3]) | IC50 (Mus musculus [4]) | Ki [5] | Ki (Mu-type opioid receptor) | AD50 (Mus musculus [6]) | AD50 (Mus musculus [7]) | AD50 (Mus musculus [8])
1 | CC(=O)O[C@H]1[C@H](O)[C@@H](O)[C@@H](O)O[C@@H]1COC(=O)[C@H](CO)NC(=O)[C@@H]1CCCN1C(=O)[C@H](Cc1ccc(O)cc1)NC(=O)CNC(=O)[C@H](Cc1ccccc1)NC(=O)[C@@H](C)NC(=O)[C@@H](N)Cc1ccc(O)cc1 | 1.5 h | 1 h | 8.2 nM | 4.6 µM/kg | 18 nM |  |  |  |  | 
2 | CC(=O)O[C@H]1[C@H](O)[C@@H](O)[C@@H](O)O[C@@H]1COC(=O)[C@H](CO)NC(=O)[C@@H](NC(=O)[C@@H](NC(=O)[C@H](CC(=O)O)NC(=O)[C@H](Cc1ccccc1)NC(=O)[C@@H](C)NC(=O)[C@@H](N)Cc1ccc(O)cc1)C(C)C)C(C)C | > 4 h | 4 h | 1900 nM |  | 2.7 nM | 28 nM | 1920 nM |  |  | 
3 | CC(=O)O[C@H]1[C@@H](OC(=O)[C@H](C)NC(=O)[C@@H](NC(=O)[C@@H](NC(=O)[C@H](CC(=O)O)NC(=O)[C@H](Cc2ccccc2)NC(=O)[C@@H](C)NC(=O)[C@@H](N)Cc2ccc(O)cc2)C(C)C)C(C)C)O[C@H](O)[C@H](O)[C@H]1O |  |  | > 2000 nM |  | 43 nM | 160 nM | 2830 nM |  |  | 
4 | CC(C)[C@H](NC(=O)[C@H](CC(=O)O)NC(=O)[C@H](Cc1ccccc1)NC(=O)[C@@H](C)NC(=O)[C@@H](N)Cc1ccc(O)cc1)C(=O)N[C@H](C(=O)N[C@H](C)C(N)=O)C(C)C |  |  |  |  |  |  |  | inactive |  | 
5 | CC(C)[C@H](NC(=O)[C@H](CC(=O)O)NC(=O)[C@H](Cc1ccccc1)NC(=O)[C@@H](C)NC(=O)[C@@H](N)Cc1ccc(O)cc1)C(=O)N[C@H](C(=O)NCC(N)=O)C(C)C [DELTORPHIN C] | 4 h | 1.83 h | 1240 nM | 87 µM/kg | 0.2 nM |  | 1980 nM |  |  | 
6 | CC(=O)O[C@H]1[C@@H](OC(=O)[C@@H](C)NC(=O)[C@@H](NC(=O)[C@@H](NC(=O)[C@H](CC(=O)O)NC(=O)[C@H](Cc2ccccc2)NC(=O)[C@@H](C)NC(=O)[C@@H](N)Cc2ccc(O)cc2)C(C)C)C(C)C)O[C@H](O)[C@H](O)[C@H]1O |  |  |  |  |  |  |  |  | 61 µM/kg | 
7 | CC(C)[C@H](NC(=O)[C@H](CC(=O)O)NC(=O)[C@H](Cc1ccccc1)NC(=O)[C@@H](C)NC(=O)[C@@H](N)Cc1ccc(O)cc1)C(=O)N[C@H](C(=O)N[C@@H](C)C(=O)O[C@H]1O[C@H](O)[C@H](O)[C@@H](O)[C@H]1O)C(C)C |  |  | > 2000 nM |  | 36 nM | 176 nM | 1590 nM |  |  | 
8 | CC(C)[C@H](NC(=O)[C@H](CC(=O)O)NC(=O)[C@H](Cc1ccccc1)NC(=O)[C@@H](C)NC(=O)[C@@H](N)Cc1ccc(O)cc1)C(=O)N[C@H](C(=O)N[C@@H](CO)C(N)=O)C(C)C |  |  | 1400 nM |  | 4.3 nM | 30 nM | 1100 nM |  |  | 
9 | C[C@@H](NC(=O)[C@@H](N)Cc1ccc(O)cc1)C(=O)N[C@@H](Cc1ccccc1)C(=O)NCC(=O)N[C@@H](Cc1ccc(O)cc1)C(=O)N1CCC[C@H]1C(=O)N[C@@H](CO)C(N)=O [DERMORPHIN] | 0.333 h | 0.167 h | 1.5 nM | 2.4 µM/kg | 19 nM |  | 1.1 nM |  |  | 
10 | CC(C)[C@H](NC(=O)[C@H](CC(=O)O)NC(=O)[C@H](Cc1ccccc1)NC(=O)[C@@H](C)NC(=O)[C@@H](N)Cc1ccc(O)cc1)C(=O)N[C@H](C(=O)N[C@@H](CO)C(=O)OC[C@H]1O[C@H](O)[C@H](O)[C@@H](O)[C@@H]1O)C(C)C | > 4 h | 3 h | 1600 nM |  | 3.1 nM | 23 nM | 879 nM |  |  | 
11 | C[C@@H](NC(=O)[C@@H](N)Cc1ccc(O)cc1)C(=O)N[C@@H](Cc1ccccc1)C(=O)NCC(=O)N[C@@H](Cc1ccc(O)cc1)C(=O)N1C[C@H](O)C[C@H]1C(=O)N[C@@H](CCCCN)C(N)=O | 0.5 h | 0.333 h | 2.1 nM |  | 35 nM | 1410 nM | 0.5 nM |  |  | 0.9 µM/kg
12 | C[C@@H](NC(=O)[C@@H](N)Cc1ccc(O)cc1)C(=O)N[C@@H](Cc1ccccc1)C(=O)NCC(=O)N[C@@H](Cc1ccc(O)cc1)C(=O)N1CCC[C@H]1C(=O)N[C@@H](CO)C(=O)OC[C@H]1O[C@H](O)[C@H](O)[C@@H](O)[C@@H]1O | 0.633 h | 0.5 h | 3.5 nM |  | 40 nM |  |  |  | 1.4 µM/kg | 
13 | CC(=O)O[C@@H]1[C@H](O)[C@@H](O)[C@@H](O)O[C@@H]1COC(=O)[C@H](C)NC(=O)[C@@H]1CCCN1C(=O)[C@H](Cc1ccc(O)cc1)NC(=O)CNC(=O)[C@H](Cc1ccccc1)NC(=O)[C@@H](C)NC(=O)[C@@H](N)Cc1ccc(O)cc1 |  |  | 6 nM | 6.6 µM/kg | 65 nM | > 5000 nM | 11.2 nM |  |  | 
14 | CC(C)[C@H](NC(=O)[C@H](CC(=O)O)NC(=O)[C@H](Cc1ccccc1)NC(=O)[C@@H](C)NC(=O)[C@@H](N)Cc1ccc(O)cc1)C(=O)N[C@H](C(=O)N[C@H](CO)C(=O)OC[C@H]1O[C@H](O)[C@H](O)[C@@H](O)[C@@H]1O)C(C)C |  |  |  |  |  |  |  |  | 44 µM/kg | 
15 | CC(C)[C@H](NC(=O)[C@H](CC(=O)O)NC(=O)[C@H](Cc1ccccc1)NC(=O)[C@@H](C)NC(=O)[C@@H](N)Cc1ccc(O)cc1)C(=O)N[C@H](C(=O)N[C@H](C)C(=O)O[C@H]1O[C@H](O)[C@H](O)[C@@H](O)[C@H]1O)C(C)C |  |  |  |  |  |  |  |  | 19 µM/kg | 
16 | CC(C)[C@H](NC(=O)[C@H](CC(=O)O)NC(=O)[C@H](Cc1ccccc1)NC(=O)[C@@H](C)NC(=O)[C@@H](N)Cc1ccc(O)cc1)C(=O)N[C@H](C(=O)N[C@@H](C)C(N)=O)C(C)C |  |  | > 2000 nM |  | 6.9 nM | 40 nM | 1900 nM |  |  | 
17 | C[C@H](NC(=O)[C@@H]1CCCN1C(=O)[C@H](Cc1ccc(O)cc1)NC(=O)CNC(=O)[C@H](Cc1ccccc1)NC(=O)[C@@H](C)NC(=O)[C@@H](N)Cc1ccc(O)cc1)C(N)=O |  |  | 1.6 nM |  | 24 nM | 1110 nM | 1.2 nM |  |  | 
18 | C[C@H](NC(=O)[C@@H]1CCCN1C(=O)[C@H](Cc1ccc(O)cc1)NC(=O)CNC(=O)[C@H](Cc1ccccc1)NC(=O)[C@@H](C)NC(=O)[C@@H](N)Cc1ccc(O)cc1)C(=O)OC[C@H]1O[C@H](O)[C@H](O)[C@@H](O)[C@H]1O |  |  | 4 nM |  | 55 nM | 2850 nM | 2.5 nM |  | 1.1 µM/kg | 
19 | CC(=O)O[C@H]1[C@H](O)[C@@H](O)[C@@H](O)O[C@@H]1COC(=O)[C@@H](CO)NC(=O)[C@@H](NC(=O)[C@@H](NC(=O)[C@H](CC(=O)O)NC(=O)[C@H](Cc1ccccc1)NC(=O)[C@@H](C)NC(=O)[C@@H](N)Cc1ccc(O)cc1)C(C)C)C(C)C |  |  |  | 70 µM/kg |  |  |  |  |  | 
